Assay results reported in ChEMBL document CHEMBL4689842, “EUbOPEN Chemogenomics Library wave 1” (2021).

Test system: Fibroblast
Experiment: Multiplex assay against human fibroblast
Assay type: toxicity, cell-based
Procedure, shortened: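 Cells stained live at seeding with Hoechst33342, BioTracker Green Microtubule Cytoskeleton Dye, MitoTracker Red and Annexin V Alexa Fluor 680 were imaged on a CQ1 microscope at 37°C and 5% CO2 after compound addition. Their classification by CellPathfinder machine-learning gating ran from Hoechst high-intensity objects versus normal cells, to healthy, pyknosed or fragmented nuclei among normal cells, to mitotic or apoptotic among pyknosed cells. Tubulin, mitochondrial-mass and membrane-permeability phenotypes are per cents of healthy-nucleus cells.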

[1] = 12 h, 1 µM, compound concentration 1 uM, replicate 1
[2] = 12 h, 1 µM, compound concentration 1 uM, replicate 2
[3] = 12 h, 10 µM, compound concentration 10 uM, replicate 1
[4] = 12 h, 10 µM, compound concentration 10 uM, replicate 2
[5] = 24 h, 1 µM, compound concentration 1 uM, replicate 1
[6] = 24 h, 1 µM, compound concentration 1 uM, replicate 2
[7] = 24 h, 10 µM, compound concentration 10 uM, replicate 1
[8] = 24 h, 10 µM, compound concentration 10 uM, replicate 2
[9] = 48 h, 1 µM, compound concentration 1 uM, replicate 1
[10] = 48 h, 1 µM, compound concentration 1 uM, replicate 2
[11] = 48 h, 10 µM, compound concentration 10 uM, replicate 1
[12] = 48 h, 10 µM, compound concentration 10 uM, replicate 2

`C[C@]12CC[C@@H]3c4ccc(O)cc4CC[C@H]3[C@@H]1CC[C@@H]2O` [ESTRADIOL] was tested, and the “Population Apoptotic (%)” value [1] was 73%, the “Population Fragmented Nuclei (%)” value [1] was 30% and the “Population Healthy Nuclei (%)” value [1] was 50%. The “Population Hoechst High Intensity Objects (%)” value [1] was 21%, the “Population Membrane Permeable-Phenotype (%)” value [1] was 20% and the “Population Mitochondria Different-Phenotype (%)” value [1] was 9%. The “Population Mitotic Cells (%)” value [1] was 26%, the “Population Normal (%)” value [1] was 78% and the “Population Pyknosed Nuclei (%)” value [1] was 18%. For the same compound, the “Population Tubulin-Different-Phenotype (%)” value [1] was 46%, the “Population Apoptotic (%)” value [2] was 50% and the “Population Fragmented Nuclei (%)” value [2] was 8%. The “Population Healthy Nuclei (%)” value [2] was 86%, the “Population Hoechst High Intensity Objects (%)” value [2] was 5% and the “Population Membrane Permeable-Phenotype (%)” value [2] was 4%. The “Population Mitochondria Different-Phenotype (%)” value [2] was 8%, the “Population Mitotic Cells (%)” value [2] was 50% and the “Population Normal (%)” value [2] was 94%. The “Population Pyknosed Nuclei (%)” value [2] was 5%, the “Population Tubulin-Different-Phenotype (%)” value [2] was 14% and the “Population Apoptotic (%)” value [3] was 75%. For the same compound, the “Population Fragmented Nuclei (%)” value [3] was 24%, the “Population Healthy Nuclei (%)” value [3] was 57% and the “Population Hoechst High Intensity Objects (%)” value [3] was 14%. The “Population Membrane Permeable-Phenotype (%)” value [3] was 20%, the “Population Mitochondria Different-Phenotype (%)” value [3] was 7% and the “Population Mitotic Cells (%)” value [3] was 25%. For the same compound, the “Population Normal (%)” value [3] was 85%, the “Population Pyknosed Nuclei (%)” value [3] was 18% and the “Population Tubulin-Different-Phenotype (%)” value [3] was 33%. For the same compound, the “Population Apoptotic (%)” value [4] was 25%, the “Population Fragmented Nuclei (%)” value [4] was 9% and the “Population Healthy Nuclei (%)” value [4] was 77%. The “Population Hoechst High Intensity Objects (%)” value [4] was 8%, the “Population Membrane Permeable-Phenotype (%)” value [4] was 4% and the “Population Mitochondria Different-Phenotype (%)” value [4] was 12%. For the same compound, the “Population Mitotic Cells (%)” value [4] was 75%, the “Population Normal (%)” value [4] was 91% and the “Population Pyknosed Nuclei (%)” value [4] was 12%. For the same compound, the “Population Tubulin-Different-Phenotype (%)” value [4] was 25%, the “Population Apoptotic (%)” value [5] was 45% and the “Population Fragmented Nuclei (%)” value [5] was 33%. For the same compound, the “Population Healthy Nuclei (%)” value [5] was 50%, the “Population Hoechst High Intensity Objects (%)” value [5] was 18% and the “Population Membrane Permeable-Phenotype (%)” value [5] was 29%. For the same compound, the “Population Mitochondria Different-Phenotype (%)” value [5] was 3%, the “Population Mitotic Cells (%)” value [5] was 55% and the “Population Normal (%)” value [5] was 82%. The “Population Pyknosed Nuclei (%)” value [5] was 16%, the “Population Tubulin-Different-Phenotype (%)” value [5] was 43% and the “Population Apoptotic (%)” value [6] was 50%. The “Population Fragmented Nuclei (%)” value [6] was 4%, the “Population Healthy Nuclei (%)” value [6] was 89% and the “Population Hoechst High Intensity Objects (%)” value [6] was 3%. For the same compound, the “Population Membrane Permeable-Phenotype (%)” value [6] was 4%, the “Population Mitochondria Different-Phenotype (%)” value [6] was 9% and the “Population Mitotic Cells (%)” value [6] was 50%. The “Population Normal (%)” value [6] was 96%, the “Population Pyknosed Nuclei (%)” value [6] was 6% and the “Population Tubulin-Different-Phenotype (%)” value [6] was 14%. For the same compound, the “Population Apoptotic (%)” value [7] was 73%, the “Population Fragmented Nuclei (%)” value [7] was 22% and the “Population Healthy Nuclei (%)” value [7] was 60%. For the same compound, the “Population Hoechst High Intensity Objects (%)” value [7] was 11%, the “Population Membrane Permeable-Phenotype (%)” value [7] was 29% and the “Population Mitochondria Different-Phenotype (%)” value [7] was 9%. The “Population Mitotic Cells (%)” value [7] was 26%, the “Population Normal (%)” value [7] was 88% and the “Population Pyknosed Nuclei (%)” value [7] was 17%. For the same compound, the “Population Tubulin-Different-Phenotype (%)” value [7] was 35%, the “Population Apoptotic (%)” value [8] was 30% and the “Population Fragmented Nuclei (%)” value [8] was 18%. The “Population Healthy Nuclei (%)” value [8] was 68%, the “Population Hoechst High Intensity Objects (%)” value [8] was 3% and the “Population Membrane Permeable-Phenotype (%)” value [8] was 5%. The “Population Mitochondria Different-Phenotype (%)” value [8] was 11%, the “Population Mitotic Cells (%)” value [8] was 70% and the “Population Normal (%)” value [8] was 96%. The “Population Pyknosed Nuclei (%)” value [8] was 13%, the “Population Tubulin-Different-Phenotype (%)” value [8] was 43% and the “Population Apoptotic (%)” value [9] was 83%. For the same compound, the “Population Fragmented Nuclei (%)” value [9] was 42%, the “Population Healthy Nuclei (%)” value [9] was 51% and the “Population Hoechst High Intensity Objects (%)” value [9] was 24%. The “Population Membrane Permeable-Phenotype (%)” value [9] was 26%, the “Population Mitochondria Different-Phenotype (%)” value [9] was 0% and the “Population Mitotic Cells (%)” value [9] was 16%. For the same compound, the “Population Normal (%)” value [9] was 75%, the “Population Pyknosed Nuclei (%)” value [9] was 5% and the “Population Tubulin-Different-Phenotype (%)” value [9] was 42%. The “Population Apoptotic (%)” value [10] was 0%, the “Population Fragmented Nuclei (%)” value [10] was 24% and the “Population Healthy Nuclei (%)” value [10] was 74%. For the same compound, the “Population Hoechst High Intensity Objects (%)” value [10] was 14%, the “Population Membrane Permeable-Phenotype (%)” value [10] was 8% and the “Population Mitotic Cells (%)” value [10] was 100%. For the same compound, the “Population Normal (%)” value [10] was 85%, the “Population Pyknosed Nuclei (%)” value [10] was 1% and the “Population Tubulin-Different-Phenotype (%)” value [10] was 26%. For the same compound, the “Population Apoptotic (%)” value [11] was 66%, the “Population Fragmented Nuclei (%)” value [11] was 36% and the “Population Healthy Nuclei (%)” value [11] was 58%. The “Population Hoechst High Intensity Objects (%)” value [11] was 13%, the “Population Membrane Permeable-Phenotype (%)” value [11] was 11% and the “Population Mitochondria Different-Phenotype (%)” value [11] was 3%. For the same compound, the “Population Mitotic Cells (%)” value [11] was 33%, the “Population Normal (%)” value [11] was 86% and the “Population Pyknosed Nuclei (%)” value [11] was 5%. For the same compound, the “Population Tubulin-Different-Phenotype (%)” value [11] was 17%, the “Population Apoptotic (%)” value [12] was 0% and the “Population Fragmented Nuclei (%)” value [12] was 32%. The “Population Healthy Nuclei (%)” value [12] was 65%, the “Population Hoechst High Intensity Objects (%)” value [12] was 2% and the “Population Membrane Permeable-Phenotype (%)” value [12] was 16%. For the same compound, the “Population Mitochondria Different-Phenotype (%)” value [12] was 1%, the “Population Mitotic Cells (%)” value [12] was 100% and the “Population Normal (%)” value [12] was 97%. The “Population Pyknosed Nuclei (%)” value [12] was 2% and the “Population Tubulin-Different-Phenotype (%)” value [12] was 41%.
